The values below come from ChEMBL document CHEMBL1126569, “Nucleosides and nucleotides. 123. Synthesis of 1-(2-deoxy-2-isocyano-beta-D-arabinofuranosyl)cytosine and related nucleosides as potential antitumor agents” (J Med Chem, 1993).

For assay [1], the system named is Lewis lung carcinoma cell line. The experiment in a line: Tested in vitro for cytotoxicity against LLC Lewis lung carcinoma cell line. The settings on record: Mus musculus. The assay is classed as functional, cell-based. Put shortly:
(§1)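 Cells were grown in RPMI 1640 with 10% FCS, and the L1210 medium also had 2-mercaptoethanol added. Compound was dissolved in Ca/Mg-free Dulbecco's PBS or saline, diluted in culture medium and applied for 72 h in a CO2 incubator. Cells were fixed in 0.1% glutaraldehyde and stained with 0.01% crystal violet. Dye was extracted in 50% EtOH–25 mM NaH2PO4 and OD read. IC50 is the concentration giving 50% reduction of optical density.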

Assay [2] concerns KATO III stomach cancer cell line. The experiment in a line: Tested in vitro for cytotoxicity against KATO III human stomach adenocarcinoma cell line. It is filed as functional, cell-based. Put shortly: as §1
Assay [3] concerns Mus musculus. The experiment in a line: Tested for in vivo antitumor activity against Lewis Lung Carcinoma cell line in mice and tumor weight change at 200 mg/Kg per day. The assay is classed as functional. Put shortly: (§2)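 A 2-mm cube of LLC was implanted s.c. in the backs of 9-week-old male BDF1 mice on day 0, with 7 mice per dose group. Drug in saline was given i.p. once daily on days 1–5 at 0.1 mL/10 g body weight. Tumor weight was measured on day 17. Percent inhibition compares the mean tumor weight of treated mice with vehicle-only controls.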

Assay [4] has as its system L1210. As to the kind of experiment: Tested in vitro for cytotoxicity against leukemia L1210 cell line in mouse. The assay is classed as functional, cell-based. Put shortly: as §1
For assay [5], the system named is Mus musculus. The experiment in a line: In vivo percent inhibition of Lewis Lung Carcinoma cell line in mice at 100 mg/Kg per day (p<0.001) compared with ara-C. It is filed as functional. Put shortly: as §2
Assay [6] deals with Mus musculus. As to the kind of experiment: Mean body weight change on 17th day at a dose of 100 mg/kg/day. The assay is classed as functional. Put shortly: (§3)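 LLC fragments were implanted s.c. into male BDF1 mice aged 9 weeks on day 0, with seven animals per dose. Drug dissolved in saline was given intraperitoneally once a day for 5 days, days 1–5. Mean body weight change was recorded on day 5 and on day 17 and compared with saline-vehicle controls.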

Assay [7] concerns Mus musculus. As to the kind of experiment: In vivo percent inhibition of Lewis Lung Carcinoma cell line in mice at 200 mg/Kg per day (p<0.001) compared with ara-C. It is filed as functional. Put shortly:
as §2

Assay [8] deals with KB. As to the kind of experiment: Tested in vitro for cytotoxicity against KB human oral epidermoid carcinoma cell line. It is filed as functional, cell-based. Put shortly:
as §1

In assay [9] the test system is Mus musculus. As to the kind of experiment: Mean body weight change on 17th day at a dose of 200 mg/kg/day. It is filed as functional. Put shortly: as §3
Assay [10] concerns Mus musculus. As to the kind of experiment: Tested in vivo for antitumor activity against Lewis Lung Carcinoma cell line in mice and tumor weight change at 100 mg/Kg per day. It is filed as functional. Put shortly:
as §2

For assay [11], the system named is Mus musculus. The experiment in a line: Mean body weight change on 5th day at a dose of 100 mg/kg/day. The assay is classed as functional. Put shortly:
as §3

Assay [12] concerns Mus musculus. The experiment in a line: Mean body weight change on 5th day at a dose of 200 mg/kg/day. The assay is classed as functional. Put shortly:
as §3

The subject of assay [13] is L1210. The experiment in a line: tested in vitro for cytotoxicity against L1210 leukemia cell line in mouse. The assay is classed as functional, cell-based. Put shortly:
as §1

Assay [14] has as its system KB. The experiment in a line: tested in vitro for cytotoxicity against KB human oral epidermoid carcinoma cell line. The assay is classed as functional, cell-based. Put shortly:
as §1

In assay [15] the test system is KATO III stomach cancer cell line. As to the kind of experiment: tested for in vitro cytotoxicity against KATO III human stomach adenocarcinoma cell line. It is filed as functional, cell-based. Put shortly: as §1
Assay [16] relates to Lewis lung carcinoma cell line. The experiment in a line: tested for in vitro cytotoxicity against LLC Lewis lung carcinoma cell line. It is filed as functional, cell-based. The conditions noted are these: Mus musculus. Put shortly:
as §1

Assay [17] has as its system KB. The experiment in a line: Tested for in vitro cytotoxicity against KB human oral epidermoid carcinoma cell line. The assay is classed as functional, cell-based. Put shortly:
as §1

In assay [18] the test system is KATO III stomach cancer cell line. As to the kind of experiment: Tested for in vitro cytotoxicity against KATO III human stomach adenocarcinoma cell line. It is filed as functional, cell-based. Put shortly: as §1
Assay [19] deals with L1210. As to the kind of experiment: Tested in vitro for cytotoxicity against L1210 leukemia cell line in mouse.
In assay [20] the test system is Mus musculus. As to the kind of experiment: In vivo percent inhibition of Lewis Lung Carcinoma cell line in mice drug at 200 mg/Kg per day (p<0.001) compared with NCDAC. It is filed as functional. Put shortly:
as §2

Assay [21] has as its system Mus musculus. As to the kind of experiment: Tested for in vivo antitumor activity against Lewis Lung Carcinoma cell line in mice and tumor weight change at 100 mg/Kg per day. It is filed as functional. Put shortly: as §2
For assay [22], the system named is Lewis lung carcinoma cell line. The experiment in a line: Tested for in vitro cytotoxicity against LLC Lewis lung carcinoma cell line. It is filed as functional, cell-based. The conditions noted are these: Mus musculus. Put shortly: as §1
Assay [23] deals with Mus musculus. As to the kind of experiment: In vivo percent inhibition of Lewis Lung Carcinoma cell line in mice at 100 mg/Kg per day (p<0.001) compared with NCDAC. It is filed as functional. Put shortly: as §2

Structures are written as SMILES.

Regarding `[C-]#[N+][C@@H]1[C@H](n2ccc(N)nc2=O)OC(CO)[C@@H]1O` (stereo partly drawn), the IC50 in assay [1] came to 4.9 µM; in [2], 90 µM; in assay [4], 12.6 µM; in [8], 7.9 µM. Besides, the Tumor weight was 1.09 g in [3] and 1.08 g in [10]. Moreover, the Inhibition ratio amounted to 61% in assay [5] and 60.6% in assay [7]. Further, the Weight change in [6] came out at 2; in assay [9], 2.1; in assay [11], 0.4; in [12], 0.2.
Turning to `[C-]#[N+][C@@H]1[C@H](n2ccc(=O)[nH]c2=O)OC(CO)[C@@H]1O` (stereo partly drawn), the IC50 in assay [13] was 34 µM; in assay [14] it was 36.8 µM; in assay [15], above 100 µM; in assay [16], above 100 µM.
Regarding `Nc1ccn([C@@H]2O[C@H](CO)[C@@H](O)[C@@H]2O)c(=O)n1` [CYTARABINE], the IC50 in [17] turned out to be 0.64 µM; in assay [18], 0.3 µM; in assay [19], 0.12 µM; in [22] it was 5.6 µM. The Tumor weight in assay [3] is 0.34 g; in assay [21], 0.47 g. In addition, the Weight change in assay [6] is on record as 0.8; in assay [9], 0.7; in [11] it was -0.4; in assay [12] it was -0.1. Moreover, the Inhibition ratio is 87.7% in assay [20] and 83% in assay [23].
